# Experimental data: PubChem BioAssay AID1027 (Sanford-Burnham Center for Chemical Genomics, 2008)
# Hit rate of the full screen: of about 200,000 compounds, fewer than 10 were called active.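 The calls were made as follows: active = luciferase activation factor, scaled between plate controls, of at least 2 with compound at 10 µM; inactive = the rest.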 The list is a sample of the results.
# Target: Luciferin 4-monooxygenase (Photinus pyralis) (UniProt P08659)
# Test: FLuc activators, initial screening, artefact control for FLuc-dependent activation tests, biochemical, ATPlite luminescence (AID 1027)
# Details: ATPlite luciferase biochemical, 10 min, at 10 µM, stronger effect = higher value, 0 = ATP-free wells, 1 = DMSO control
# In short: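 System: Luciferase/luciferin detection reagent, cell-free biochemical luciferase assay | Medium: PBS buffer for ATP | Dosing: Test compounds dosed from 2 mM stocks in 100% DMSO | Timing: 10 min at ambient temperature | Signal: Luminescence measurement of luciferase light output | Evaluation: Luciferase activation, seen as luminescence increase over controls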
# Chain of Luciferin 4-monooxygenase (Photinus pyralis) (P08659 whole entry, looked up): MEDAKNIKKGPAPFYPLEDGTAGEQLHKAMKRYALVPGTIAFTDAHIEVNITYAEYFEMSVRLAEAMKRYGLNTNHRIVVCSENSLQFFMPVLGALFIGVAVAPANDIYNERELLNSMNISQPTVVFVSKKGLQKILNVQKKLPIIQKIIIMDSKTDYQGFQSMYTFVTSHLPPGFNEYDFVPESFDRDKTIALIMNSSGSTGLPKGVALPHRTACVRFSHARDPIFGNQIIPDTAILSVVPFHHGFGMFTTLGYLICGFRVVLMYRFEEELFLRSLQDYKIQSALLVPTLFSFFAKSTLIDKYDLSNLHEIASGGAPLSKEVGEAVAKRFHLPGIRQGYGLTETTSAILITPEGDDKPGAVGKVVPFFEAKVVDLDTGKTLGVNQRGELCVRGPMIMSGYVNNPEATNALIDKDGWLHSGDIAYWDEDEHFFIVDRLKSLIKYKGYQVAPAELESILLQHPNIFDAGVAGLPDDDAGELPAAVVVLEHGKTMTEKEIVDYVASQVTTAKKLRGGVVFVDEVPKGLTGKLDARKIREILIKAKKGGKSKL
row,SMILES,activation factor
1,CCO[C@H]1OC(C(=O)N2CCCCCCC2)=C[C@@H](c2ccc(C(F)(F)F)cc2)[C@@H]1CCCO,1.1 (inactive)
2,Cc1nn(Cc2ccc(F)cc2)c(C)c1NC(=O)c1cccnc1Cl,1.1 (inactive)
3,O=C(CCN1C(=O)c2ccccc2C1=O)C1=NN[C@@H]2C(=O)N(c3ccc(F)cc3)C(=O)[C@H]12,1 (inactive)
4,CCOc1ccc(-c2ccc(SCC(=O)N3CCOCC3)nn2)cc1,0.2 (inactive)
5,Cc1scc(C(=O)NNC(=S)NCC(C)C)c1C,1 (inactive)
6,CCCn1nc(C(=O)N2CCCc3ccccc32)c2ccccc2c1=O,1.1 (inactive)
7,Cc1ccc2cc(CCNC(=O)c3ccc4c(c3)OCO4)c(=O)[nH]c2c1,1.1 (inactive)
8,COc1ccc2oc(=O)c(C(=O)NCc3ccccn3)cc2c1,0.9 (inactive)
9,Cc1ccc2c(c1)C1CN(C)CCC1N2C(=O)c1ccccc1NS(=O)(=O)c1ccc(F)cc1C (stereo not given),1.1 (inactive)
10,CCOc1ccc(CCNC(=O)C2=C(C)C(=O)OC23CCC(C)CC3)cc1OCC (stereo not given),1.1 (inactive)
11,COc1ccc(NS(=O)(=O)c2ccc(O)c(C(=O)OCC(=O)NC3CCCCC3)c2)cc1,1.1 (inactive)
12,Cc1cccc(N=Nc2c(O)[nH]c3ccc(F)cc23)c1,0.9 (inactive)
13,NC1=NC(=O)C(Cc2cccc(Cl)c2)S1 (stereo not given),1 (inactive)
14,CN(C)c1ccnc(Nc2ccc(F)cc2)c1C#N,1 (inactive)
15,COc1ccc(NC(=O)N2CCCC(c3nc(-c4ccc(F)cc4)no3)C2)cc1 (stereo not given),1 (inactive)
16,CN1CCN(c2ccc(NC(=O)c3ccc4c(c3)[nH]c(=O)n4Cc3ccc(F)cc3)cc2)CC1,1 (inactive)
17,COc1ccc(NC(=O)CN2C(=O)C(c3ccccc3)=NC23CCCCCC3)cc1OC,1 (inactive)
18,CC(NC(=O)COC(=O)c1ccc(Cl)cc1O)c1ccc(F)cc1 (stereo not given),1 (inactive)
19,CCOc1cccc(OCCCOc2cccc3cccnc23)c1,1 (inactive)
20,S=c1[nH]nc(NCCc2ccccc2)s1,0.9 (inactive)

row,SMILES,activation factor
1,COc1ccc(C(=O)N2CCC(C(=O)Nc3ccc(C)cc3)CC2)cc1,1 (inactive)
2,COc1cccc(/C=C2\SC(=N)N(c3ccc(F)cc3)C2=O)c1,1.1 (inactive)
3,O=[N+]([O-])/C(N=Nc1ccccc1)=N\Nc1ccccc1,1.1 (inactive)
4,COc1ccc(CC(=O)N[C@@H](CCSC)c2nc3ccccc3[nH]2)cc1,1.1 (inactive)
5,O=C(NCc1ccccn1)c1cc(Br)ccc1Cl,1 (inactive)
6,CC1CCN(c2ccc(C(=O)Nc3nnc(C4CC4)s3)cc2[N+](=O)[O-])CC1,1 (inactive)
7,Cc1cccc(N2C(=O)CC(SC(N)=Nc3ccccc3)C2=O)c1 (stereo not given),1.1 (inactive)
8,COc1cc(/C=C/CO)cc(OC)c1O[C@@H]1O[C@H](CO)[C@@H](O)[C@H](O)[C@H]1O,1 (inactive)
9,Cc1ccc2[nH]cc(CCCN3C(=O)c4ccccc4C3=O)c2c1,1 (inactive)
10,COc1ccc(NC(=O)C(NC(C)=O)C(=O)NCc2ccccc2Cl)cc1 (stereo not given),1 (inactive)
11,CC(OC(=O)CCc1nc(=O)c2ccccc2n1C)C(=O)NCc1ccc2c(c1)OCO2 (stereo not given),1.1 (inactive)
12,CO/N=C(\N)c1ccc([N+](=O)[O-])cc1,1.1 (inactive)
13,Cc1ccc(CCCOC(=O)C[N+]2(C)CCCCC2)cc1,1 (inactive)
14,O=C(Cc1ccccc1)Nc1cccc(C(=O)N/N=C/c2ccco2)c1,0.9 (inactive)
15,Cc1ccc(CSc2nc3[nH]ncc3c(=O)[nH]2)cc1,0.6 (inactive)
16,COc1ccccc1NC(=O)C[n+]1ccccc1,1 (inactive)
17,COc1cc(C(=O)N2C(=O)c3cccc(N)c3C2=O)cc(OC)c1OC,1 (inactive)
18,CCOC(=O)C1CCCN(C(=O)c2cccc(S(=O)(=O)N3CCOCC3)c2)C1 (stereo not given),1 (inactive)
19,COc1cccc(NC(=O)C(Sc2nc3ccccc3c(=O)n2CC(C)C)c2ccccc2)c1 (stereo not given),1 (inactive)
20,Cc1cs/c(=N\N=C\c2ccc(O)cc2)n1Cc1ccco1,1 (inactive)
